The source of these data is ChEMBL document CHEMBL5705905, “Pharmacological targeting of kinases MST1 and MST2 augments tissue repair and regeneration” (Sci Transl Med, 2016).

Each structure is given as a SMILES string. Active and inactive are the calls of the source. No cut-off for these calls is given here.

Assay [1] has as its target Casein kinase II subunit alpha (Homo sapiens) (UniProt P68400). As to the kind of experiment: Inhibition of CSNK2A1 (unknown origin) assessed as remaining activity at 1 uM by Kinome scan method relative to control. Put shortly:
(§1)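 Active-site-dependent competition-binding profiling (KINOMEscan) at 1 μM against a 468-kinase panel; compound supplied from a 10 mM DMSO stock. Read-out is ctrl% = (test signal − positive control signal)/(negative control signal − positive control signal) × 100. DMSO is the negative control (100%) and a control compound the positive control (0%). Lower ctrl% means tighter binding.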

Assay [2] deals with T1, Serine/threonine-protein kinase 4 (Homo sapiens, UniProt Q13043).
T1 sequence (Q13043 whole entry): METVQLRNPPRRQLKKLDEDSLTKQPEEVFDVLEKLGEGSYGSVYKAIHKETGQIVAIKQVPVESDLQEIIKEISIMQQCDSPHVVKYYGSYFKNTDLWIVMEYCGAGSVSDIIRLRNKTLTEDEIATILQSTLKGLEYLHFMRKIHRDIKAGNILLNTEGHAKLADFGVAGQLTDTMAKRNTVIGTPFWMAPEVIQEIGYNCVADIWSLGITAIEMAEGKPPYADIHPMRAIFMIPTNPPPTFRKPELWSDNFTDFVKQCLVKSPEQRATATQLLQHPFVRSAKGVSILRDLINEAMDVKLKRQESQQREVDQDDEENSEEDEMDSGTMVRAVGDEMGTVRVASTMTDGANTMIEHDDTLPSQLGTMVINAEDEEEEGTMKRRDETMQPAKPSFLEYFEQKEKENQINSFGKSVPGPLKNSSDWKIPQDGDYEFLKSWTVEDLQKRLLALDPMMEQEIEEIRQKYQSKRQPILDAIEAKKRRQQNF
Description: Inhibition of recombinant His-tagged full-length MST1 (unknown origin) expressing in Escherichia coli assessed as MOB1a phosphorylation level incubated for 30 min in the presence of 300 uM ATP by immunoblot analysis.

Assay [3] deals with Protein kinase C iota type (Homo sapiens) (UniProt P41743). Description: Inhibition of PRKCI (unknown origin) assessed as remaining activity at 1 uM by Kinome scan method relative to control.
Chain of Protein kinase C iota type (Homo sapiens) (P41743 whole entry): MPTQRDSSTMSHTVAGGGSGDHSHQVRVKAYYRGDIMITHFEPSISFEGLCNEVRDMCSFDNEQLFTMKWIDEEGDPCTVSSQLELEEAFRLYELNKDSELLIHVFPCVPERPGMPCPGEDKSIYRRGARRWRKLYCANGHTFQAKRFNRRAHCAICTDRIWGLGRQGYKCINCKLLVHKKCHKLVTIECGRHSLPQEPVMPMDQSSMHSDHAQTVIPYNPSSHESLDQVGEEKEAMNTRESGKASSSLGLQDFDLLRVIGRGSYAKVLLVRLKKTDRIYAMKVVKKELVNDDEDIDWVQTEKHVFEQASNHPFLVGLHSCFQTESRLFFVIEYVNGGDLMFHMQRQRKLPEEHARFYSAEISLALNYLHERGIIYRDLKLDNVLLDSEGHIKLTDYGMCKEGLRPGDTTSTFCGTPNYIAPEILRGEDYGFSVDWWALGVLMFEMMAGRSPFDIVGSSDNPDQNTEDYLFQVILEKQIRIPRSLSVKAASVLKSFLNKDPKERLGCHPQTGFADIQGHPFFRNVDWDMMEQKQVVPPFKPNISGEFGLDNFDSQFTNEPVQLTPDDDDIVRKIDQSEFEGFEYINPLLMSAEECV
The target in assay [4] is Tyrosine-protein kinase Lck (Homo sapiens) (UniProt P06239). As to the kind of experiment: Inhibition of LCK (unknown origin) assessed as remaining activity at 1 uM by Kinome scan method relative to control.
Chain of Tyrosine-protein kinase Lck (Homo sapiens) (P06239 2-509 limits assumed): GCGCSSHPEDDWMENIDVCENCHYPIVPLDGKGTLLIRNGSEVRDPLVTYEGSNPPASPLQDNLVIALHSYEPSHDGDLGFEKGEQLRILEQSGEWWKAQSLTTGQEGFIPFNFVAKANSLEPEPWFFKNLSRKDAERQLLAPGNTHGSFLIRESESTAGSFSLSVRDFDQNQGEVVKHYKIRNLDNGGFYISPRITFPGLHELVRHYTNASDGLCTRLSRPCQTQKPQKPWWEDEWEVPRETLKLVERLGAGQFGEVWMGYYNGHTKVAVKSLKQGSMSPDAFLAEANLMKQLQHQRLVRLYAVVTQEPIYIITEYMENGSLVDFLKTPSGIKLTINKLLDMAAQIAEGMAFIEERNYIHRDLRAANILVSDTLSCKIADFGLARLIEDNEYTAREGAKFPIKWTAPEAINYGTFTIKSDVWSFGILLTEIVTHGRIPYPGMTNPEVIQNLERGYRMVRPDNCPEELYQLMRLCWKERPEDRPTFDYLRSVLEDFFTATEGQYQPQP
The subject of assay [5] is Receptor-type tyrosine-protein kinase FLT3 (Homo sapiens), P36888 [K663Q]. Description: Inhibition of FLT3 K663Q mutant (unknown origin) assessed as remaining activity at 1 uM by Kinome scan method relative to control.
Assay [6] concerns the target Mitogen-activated protein kinase kinase kinase 3 (Homo sapiens, UniProt Q99759). As to the kind of experiment: Inhibition of MAP3K3 (unknown origin) in presence of ATP by enzymatic assay.
Assay [7] has as its target Serine/threonine-protein kinase 16 (Homo sapiens) (UniProt O75716). As to the kind of experiment: Inhibition of STK16 (unknown origin) assessed as remaining activity at 1 uM by Kinome scan method relative to control.
The target of assay [8] is Tyrosine-protein kinase Mer (Homo sapiens) (UniProt Q12866). As to the kind of experiment: Inhibition of MERTK (unknown origin) assessed as remaining activity at 1 uM by Kinome scan method relative to control.
The target in assay [9] is Dual specificity mitogen-activated protein kinase kinase 1 (Homo sapiens) (UniProt Q02750). As to the kind of experiment: Inhibition of MEK1 (unknown origin) assessed as remaining activity at 1 uM by Kinome scan method relative to control.
Chain of Dual specificity mitogen-activated protein kinase kinase 1 (Homo sapiens) (Q02750 whole entry): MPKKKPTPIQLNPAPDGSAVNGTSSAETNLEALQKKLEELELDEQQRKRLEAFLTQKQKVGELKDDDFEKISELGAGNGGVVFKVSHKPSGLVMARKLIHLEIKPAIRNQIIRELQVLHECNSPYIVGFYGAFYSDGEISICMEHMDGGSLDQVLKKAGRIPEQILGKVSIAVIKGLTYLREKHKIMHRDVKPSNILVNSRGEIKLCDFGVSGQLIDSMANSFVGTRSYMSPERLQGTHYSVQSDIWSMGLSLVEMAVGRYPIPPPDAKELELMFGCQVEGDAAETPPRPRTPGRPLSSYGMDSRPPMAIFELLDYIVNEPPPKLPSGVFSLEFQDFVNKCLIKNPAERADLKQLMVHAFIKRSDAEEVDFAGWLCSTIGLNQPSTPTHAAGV
Assay [10] deals with MAP kinase-interacting serine/threonine-protein kinase 2 (Homo sapiens) (UniProt Q9HBH9). As to the kind of experiment: Inhibition of MKNK2 (unknown origin) assessed as remaining activity at 1 uM by Kinome scan method relative to control.
Assay [11] concerns the target MAP kinase-activated protein kinase 2 (Homo sapiens) (UniProt P49137). As to the kind of experiment: Inhibition of MAPKAPK2 (unknown origin) assessed as remaining activity at 1 uM by Kinome scan method relative to control.
Assay [12] addresses Tyrosine-protein kinase ABL1 (Homo sapiens, UniProt P00519, Q252H). As to the kind of experiment: Binding affinity to phosphorylated ABL1 Q252H mutant (unknown origin) assessed as dissociation constant.
In assay [13] the target is Serine/threonine-protein kinase NIM1 (Homo sapiens) (UniProt Q8IY84). Description: Inhibition of NIM1 (unknown origin) assessed as remaining activity at 1 uM by Kinome scan method relative to control.
Chain of Serine/threonine-protein kinase NIM1 (Homo sapiens) (Q8IY84 whole entry): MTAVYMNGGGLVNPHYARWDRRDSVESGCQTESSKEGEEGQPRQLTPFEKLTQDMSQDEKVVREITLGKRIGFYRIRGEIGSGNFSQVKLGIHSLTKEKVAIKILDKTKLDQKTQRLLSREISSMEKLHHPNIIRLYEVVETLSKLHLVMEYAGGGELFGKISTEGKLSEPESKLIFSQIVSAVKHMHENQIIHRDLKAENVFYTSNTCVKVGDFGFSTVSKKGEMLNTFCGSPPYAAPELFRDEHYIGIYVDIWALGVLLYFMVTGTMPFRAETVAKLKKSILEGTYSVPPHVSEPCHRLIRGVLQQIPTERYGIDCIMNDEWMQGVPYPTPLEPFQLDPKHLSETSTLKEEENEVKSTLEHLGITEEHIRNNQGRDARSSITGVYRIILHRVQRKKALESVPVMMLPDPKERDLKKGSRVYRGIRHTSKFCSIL
Assay [14] deals with Cyclin-dependent kinase 4 (Homo sapiens) (UniProt P11802). Description: Inhibition of CDK4 (unknown origin) assessed as remaining activity at 1 uM by Kinome scan method relative to control. In short, it runs like this: as §1
Chain of Cyclin-dependent kinase 4 (Homo sapiens) (P11802 whole entry): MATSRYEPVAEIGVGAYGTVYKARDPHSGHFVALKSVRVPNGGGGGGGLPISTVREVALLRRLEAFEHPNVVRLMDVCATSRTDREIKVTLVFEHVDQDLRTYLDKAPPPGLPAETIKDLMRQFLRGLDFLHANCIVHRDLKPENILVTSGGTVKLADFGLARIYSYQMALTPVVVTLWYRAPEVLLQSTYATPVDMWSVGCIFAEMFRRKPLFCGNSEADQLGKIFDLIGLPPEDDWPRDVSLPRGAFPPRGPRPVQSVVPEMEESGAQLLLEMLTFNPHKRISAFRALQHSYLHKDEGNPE
The target of assay [15] is Mitogen-activated protein kinase kinase kinase 1 (Homo sapiens) (UniProt Q13233). Description: Inhibition of MAP3K1 (unknown origin) assessed as remaining activity at 1 uM by Kinome scan method relative to control.
Assay [16] concerns the target cGMP-dependent protein kinase 1 (Homo sapiens) (UniProt Q13976). Description: Inhibition of PRKG1 (unknown origin) assessed as remaining activity at 1 uM by Kinome scan method relative to control.
Assay [17] relates to Mast/stem cell growth factor receptor Kit (Homo sapiens), P10721 [L576P]. Description: Inhibition of KIT L576P mutant (unknown origin) assessed as remaining activity at 1 uM by Kinome scan method relative to control.
The target of assay [18] is 1-phosphatidylinositol 3-phosphate 5-kinase (Homo sapiens) (UniProt Q9Y2I7). As to the kind of experiment: Inhibition of PIKFYVE (unknown origin) assessed as remaining activity at 1 uM by Kinome scan method relative to control.
Chain of 1-phosphatidylinositol 3-phosphate 5-kinase (Homo sapiens) (Q9Y2I7 whole entry): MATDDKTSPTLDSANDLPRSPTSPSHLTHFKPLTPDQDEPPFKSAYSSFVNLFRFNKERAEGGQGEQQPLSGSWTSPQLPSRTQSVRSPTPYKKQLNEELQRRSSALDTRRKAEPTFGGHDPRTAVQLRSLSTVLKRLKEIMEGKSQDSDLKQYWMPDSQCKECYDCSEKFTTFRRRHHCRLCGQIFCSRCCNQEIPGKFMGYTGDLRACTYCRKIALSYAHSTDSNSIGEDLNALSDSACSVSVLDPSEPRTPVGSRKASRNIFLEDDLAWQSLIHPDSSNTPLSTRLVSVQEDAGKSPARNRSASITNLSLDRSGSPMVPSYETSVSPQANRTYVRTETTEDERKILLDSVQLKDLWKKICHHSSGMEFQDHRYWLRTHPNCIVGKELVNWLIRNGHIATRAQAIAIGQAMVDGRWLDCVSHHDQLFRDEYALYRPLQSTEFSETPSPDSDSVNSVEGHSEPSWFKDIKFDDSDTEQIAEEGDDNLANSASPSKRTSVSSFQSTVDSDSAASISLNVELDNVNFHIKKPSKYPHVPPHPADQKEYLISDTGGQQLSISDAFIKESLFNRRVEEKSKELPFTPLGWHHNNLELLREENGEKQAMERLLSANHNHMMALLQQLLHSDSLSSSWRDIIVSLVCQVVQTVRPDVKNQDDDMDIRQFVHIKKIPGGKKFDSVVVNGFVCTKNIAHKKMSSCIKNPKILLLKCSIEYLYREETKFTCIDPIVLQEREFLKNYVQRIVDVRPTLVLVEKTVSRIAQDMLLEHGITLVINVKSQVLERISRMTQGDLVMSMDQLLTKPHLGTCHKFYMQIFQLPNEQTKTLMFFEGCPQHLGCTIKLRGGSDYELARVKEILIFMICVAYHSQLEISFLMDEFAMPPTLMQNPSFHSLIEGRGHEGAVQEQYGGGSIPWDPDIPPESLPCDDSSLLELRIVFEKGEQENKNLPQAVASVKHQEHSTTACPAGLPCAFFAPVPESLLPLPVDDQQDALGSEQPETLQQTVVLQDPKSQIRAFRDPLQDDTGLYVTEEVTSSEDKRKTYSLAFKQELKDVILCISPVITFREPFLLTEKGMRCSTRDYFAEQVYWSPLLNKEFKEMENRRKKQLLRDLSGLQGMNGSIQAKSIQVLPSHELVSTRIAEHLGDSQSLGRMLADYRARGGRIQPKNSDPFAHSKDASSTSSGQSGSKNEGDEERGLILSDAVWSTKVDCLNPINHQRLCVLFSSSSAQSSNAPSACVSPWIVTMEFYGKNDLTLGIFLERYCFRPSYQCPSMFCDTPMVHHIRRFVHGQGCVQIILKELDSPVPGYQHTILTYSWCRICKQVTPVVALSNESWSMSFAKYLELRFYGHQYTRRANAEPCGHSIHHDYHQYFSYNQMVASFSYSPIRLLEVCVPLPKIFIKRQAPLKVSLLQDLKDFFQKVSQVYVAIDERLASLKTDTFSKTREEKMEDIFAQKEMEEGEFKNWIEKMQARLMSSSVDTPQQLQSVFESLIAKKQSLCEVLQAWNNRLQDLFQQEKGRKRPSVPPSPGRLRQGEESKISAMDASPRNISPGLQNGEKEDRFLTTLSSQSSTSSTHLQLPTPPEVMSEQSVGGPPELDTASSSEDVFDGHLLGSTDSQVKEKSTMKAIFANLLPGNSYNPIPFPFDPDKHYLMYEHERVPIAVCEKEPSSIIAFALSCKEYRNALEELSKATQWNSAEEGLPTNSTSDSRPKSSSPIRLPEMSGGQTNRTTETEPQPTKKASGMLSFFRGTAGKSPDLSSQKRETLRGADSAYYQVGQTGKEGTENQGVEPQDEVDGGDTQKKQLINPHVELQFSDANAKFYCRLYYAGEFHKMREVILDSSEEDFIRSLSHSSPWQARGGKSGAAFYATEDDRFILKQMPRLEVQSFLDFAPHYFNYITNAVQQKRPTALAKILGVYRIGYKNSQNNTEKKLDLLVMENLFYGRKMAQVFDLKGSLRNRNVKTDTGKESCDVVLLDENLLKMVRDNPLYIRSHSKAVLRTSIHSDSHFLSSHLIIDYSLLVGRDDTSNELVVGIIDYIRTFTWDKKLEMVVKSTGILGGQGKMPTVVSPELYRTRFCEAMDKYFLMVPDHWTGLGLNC
In assay [19] the test system is Fibroblast growth factor receptor 3 (Homo sapiens), P22607 [G697C]. Description: Inhibition of FGFR3 G697C mutant (unknown origin) assessed as remaining activity at 1 uM by Kinome scan method relative to control.
In assay [20] the target is Atypical kinase COQ8A, mitochondrial (Homo sapiens) (UniProt Q8NI60). As to the kind of experiment: Inhibition of ADCK3 (unknown origin) assessed as remaining activity at 1 uM by Kinome scan method relative to control. Put shortly: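 Active-site-dependent competition-binding (KINOMEscan) panel of 468 kinases, test compound at 1 μM (from a 10 mM DMSO stock). Read-out is ctrl% = (test signal − positive control signal)/(negative control signal − positive control signal) × 100. DMSO is the negative control (100%) and a control compound is the positive control (0%). Lower ctrl% means tighter binding.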

Assay [21] has as its target Mitogen-activated protein kinase kinase kinase kinase 4 (Homo sapiens) (UniProt O95819). As to the kind of experiment: Inhibition of MAP4K4 (unknown origin) assessed as remaining activity at 1 uM by Kinome scan method relative to control.
The subject of assay [22] is Primary hepatocyte. As to the kind of experiment: Inhibition of MST1/2 (unknown origin) in mouse Primary hepatocyte cells assessed as H2O2 stimulated MOB1 phosphorylation level at 1 to 3 uM by immunoblot analysis. Type of assay: cell-based. To be noted: dose 1-3 µM. On the technique in general: In western blotting, separated proteins are transferred to a membrane and probed.

In assay [23] the target is Rhodopsin kinase GRK1 (Homo sapiens) (UniProt Q15835). Description: Inhibition of GRK1 (unknown origin) assessed as remaining activity at 1 uM by Kinome scan method relative to control.
The target in assay [24] is LIM domain kinase 2 (Homo sapiens) (UniProt P53671). Description: Inhibition of LIMK2 (unknown origin) assessed as remaining activity at 1 uM by Kinome scan method relative to control.

Chain of Casein kinase II subunit alpha (Homo sapiens) (P68400 whole entry, looked up): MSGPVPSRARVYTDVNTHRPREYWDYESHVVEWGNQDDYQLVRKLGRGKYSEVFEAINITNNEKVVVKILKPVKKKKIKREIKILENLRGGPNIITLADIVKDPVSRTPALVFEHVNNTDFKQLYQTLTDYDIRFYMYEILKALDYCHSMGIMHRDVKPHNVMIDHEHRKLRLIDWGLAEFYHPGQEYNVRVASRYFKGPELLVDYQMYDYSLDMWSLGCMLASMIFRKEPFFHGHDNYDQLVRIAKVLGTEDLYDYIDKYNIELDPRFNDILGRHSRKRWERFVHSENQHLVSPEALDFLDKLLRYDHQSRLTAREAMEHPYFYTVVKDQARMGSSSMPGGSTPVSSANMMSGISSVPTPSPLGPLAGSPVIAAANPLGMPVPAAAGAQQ
Chain of Serine/threonine-protein kinase 16 (Homo sapiens) (O75716 whole entry): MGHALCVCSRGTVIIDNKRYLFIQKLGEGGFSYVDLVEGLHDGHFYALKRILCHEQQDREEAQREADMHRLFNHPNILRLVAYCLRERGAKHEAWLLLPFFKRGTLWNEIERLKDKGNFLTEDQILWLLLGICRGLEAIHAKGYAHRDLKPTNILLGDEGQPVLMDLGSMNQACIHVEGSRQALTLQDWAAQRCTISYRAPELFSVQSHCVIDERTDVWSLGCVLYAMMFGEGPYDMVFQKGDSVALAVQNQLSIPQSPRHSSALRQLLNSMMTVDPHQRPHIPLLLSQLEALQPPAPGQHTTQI

The IC50 is the point on the concentration scale where inhibition reaches its midpoint. As usually defined, the Kd is the concentration at which binding is half-saturated. As for `CN1C(=O)c2sccc2N(C)c2nc(Nc3ccc(S(N)(=O)=O)cc3)ncc21`, the Activity in assay [1] was 94%; in [3], 94%; in [4] it was 100%; in assay [5] it was 87%; in assay [7], 50%; in [8] it was 100%. In addition, the Activity in [9] was found to be 91%; in assay [10], 59%; in assay [11], 91%; in assay [13] it was 61%; in assay [14], 86%; in assay [15], 48%. Besides, the Activity in assay [16] is 98%; in assay [17] it was 75%; in assay [18], 64%; in assay [19], 95%; in assay [20], 92%; in assay [21], 100%. Also, the figures for the Activity in assay [23] and in assay [24] were 94% and 100%, respectively. Also, the figures for the IC50 in assay [2] and in assay [6] were 4040 nM and 38.4 nM, respectively. The Kd in assay [12] is 24 nM. In addition, the inhibition entry in [22] was “Active”.
